What was measured:
[1] = target: T1, Delta-type opioid receptor (Mus musculus, UniProt P32300); experiment: Opioid receptor delta 1 agonism in mouse vas deferens; format: functional, tissue-based
Method in brief: (§1)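 Isolated tissue bioassay: mouse vas deferens for δ, guinea pig ileum for μ. Field stimulation with bipolar rectangular pulses of supramaximal voltage. Inhibition of the electrically evoked twitch measured, and IC50 taken from concentration–response curves. [D-Ala2]deltorphin I (MVD) and dermorphin (GPI) were internal standards. Five to six separate assays.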

Mu-type opioid receptor [2] = target: Mu-type opioid receptor (Cavia porcellus, UniProt P97266); experiment: Opioid receptor mu 1 agonism in guinea pig ileum; format: functional, tissue-based; method in brief: as §1
Sequence of Mu-type opioid receptor (Cavia porcellus, UniProt P97266) (P97266 whole entry): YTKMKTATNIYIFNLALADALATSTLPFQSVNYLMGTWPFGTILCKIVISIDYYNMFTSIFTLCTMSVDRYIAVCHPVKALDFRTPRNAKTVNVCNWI

Mu-type opioid receptor [3] = target: Mu-type opioid receptor (Rattus norvegicus, UniProt P33535); experiment: Binding affinity for Opioid receptor mu 1 using [3H]DAGO in rat brain P2 synaptosomal preparation; format: tissue-based
Sequence of Mu-type opioid receptor (Rattus norvegicus, UniProt P33535) (P33535 whole entry): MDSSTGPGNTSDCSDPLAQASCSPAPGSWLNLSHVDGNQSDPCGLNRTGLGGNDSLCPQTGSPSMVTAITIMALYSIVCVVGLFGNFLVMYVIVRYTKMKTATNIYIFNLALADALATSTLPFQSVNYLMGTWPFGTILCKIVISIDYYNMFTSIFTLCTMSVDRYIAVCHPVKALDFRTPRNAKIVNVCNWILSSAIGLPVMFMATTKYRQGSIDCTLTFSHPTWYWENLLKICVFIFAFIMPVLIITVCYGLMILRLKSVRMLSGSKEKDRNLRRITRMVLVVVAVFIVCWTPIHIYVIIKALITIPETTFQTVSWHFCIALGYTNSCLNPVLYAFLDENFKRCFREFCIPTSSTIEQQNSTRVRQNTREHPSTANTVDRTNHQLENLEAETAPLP
Method in brief: (§2)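 Competition binding at equilibrium, 2 h at room temperature, on rat brain P2 synaptosomes. Nonspecific binding with 2 μM unlabeled peptide. GF/C filtration and scintillation counting. Duplicates, five to eight doses, 3–5 repeats. Ki by Cheng–Prusoff.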

[4] = target: Delta-type opioid receptor (Rattus norvegicus, UniProt P33533); experiment: Binding affinity for Opioid receptor delta 1 using [3H]DPDPE in rat brain P2 synaptosomal preparation; format: tissue-based; method in brief: as §2
Sequence of Delta-type opioid receptor (Rattus norvegicus, UniProt P33533) (P33533 whole entry): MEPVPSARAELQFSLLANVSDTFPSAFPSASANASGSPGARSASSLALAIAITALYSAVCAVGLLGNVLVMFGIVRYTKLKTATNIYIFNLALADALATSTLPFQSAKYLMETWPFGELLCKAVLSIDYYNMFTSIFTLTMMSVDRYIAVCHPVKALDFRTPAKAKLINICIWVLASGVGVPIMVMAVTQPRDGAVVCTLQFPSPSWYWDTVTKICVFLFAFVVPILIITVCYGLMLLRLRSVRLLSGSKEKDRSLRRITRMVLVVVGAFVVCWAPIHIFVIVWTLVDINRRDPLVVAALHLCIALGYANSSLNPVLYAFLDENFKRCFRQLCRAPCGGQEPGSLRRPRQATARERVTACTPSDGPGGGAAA

[5] = target: T1, Delta-type opioid receptor; experiment: Concentration required to double the agonist concentration to achieve the original response for Opioid receptor delta 1; format: functional; settings: read-out: pA2 (converted)
Method in brief: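 Antagonism reported as pA2, the negative log of the molar antagonist concentration that doubles the agonist concentration needed for the original response. Measured in the δ bioassay, the electrically stimulated mouse vas deferens twitch preparation. n = 5–6.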

[6] = target: Opioid receptors; mu & delta (Rattus norvegicus) (UniProt P33533+P33535); experiment: Receptor selectivity for the delta to mu opioid receptor; format: protein assay
Sequence of Opioid receptors; mu & delta (Rattus norvegicus) (P33533 whole entry, looked up): as the sequence (P33533 whole entry) above
Sequence of Opioid receptors; mu & delta (Rattus norvegicus) (P33535 whole entry, looked up): as the sequence (P33535 whole entry) above
Method in brief: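 δ/μ ratio of Ki values from rat brain P2 synaptosome competition binding ([3H]DPDPE for δ, [3H]DAGO for μ; 2 h, room temperature). Ki calculated by Cheng–Prusoff.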

T1 sequence (P32300 whole entry): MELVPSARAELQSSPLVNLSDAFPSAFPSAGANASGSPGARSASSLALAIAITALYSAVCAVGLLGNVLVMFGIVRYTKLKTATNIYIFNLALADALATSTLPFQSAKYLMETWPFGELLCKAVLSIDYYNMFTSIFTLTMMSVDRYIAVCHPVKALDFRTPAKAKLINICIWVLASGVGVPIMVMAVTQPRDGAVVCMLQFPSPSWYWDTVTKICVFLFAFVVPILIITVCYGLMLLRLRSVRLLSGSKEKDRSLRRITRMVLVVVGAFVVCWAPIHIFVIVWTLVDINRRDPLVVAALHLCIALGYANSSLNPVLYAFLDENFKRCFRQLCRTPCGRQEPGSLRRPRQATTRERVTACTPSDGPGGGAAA

## Cc1cc(O)cc(C)c1C[C@@H](N)C(=O)NCCCCCCNC(=O)[C@@H](N)Cc1c(C)cc(O)cc1C
[1]
  IC50: > 10000 nM
Mu-type opioid receptor [2]
  IC50: 3.08 nM
Mu-type opioid receptor [3]
  Ki: 0.053 nM
[4]
  Ki: 46.1 nM
[5]
  Kb: 794 nM
[6]
  Ratio: 870

## Cc1cc(O)cc(C)c1C[C@H](N)C(=O)NCCCCNC(=O)[C@H](N)Cc1ccc(O)cc1
[1]
  IC50: > 10000 nM
Mu-type opioid receptor [2]
  IC50: 255 nM
Mu-type opioid receptor [3]
  Ki: 0.38 nM
[4]
  Ki: 133 nM
[5]
  Kb: 5010 nM
[6]
  Ratio: 349

## Cc1cc(O)cc(C)c1C[C@@H](N)C(=O)NCCNC(=O)[C@@H](N)Cc1c(C)cc(O)cc1C
[1]
  IC50: > 10000 nM
Mu-type opioid receptor [2]
  IC50: 2840 nM
Mu-type opioid receptor [3]
  Ki: 1.43 nM
[4]
  Ki: 116 nM
[5]
  Kb: 3160 nM
[6]
  Ratio: 81

## N[C@H](Cc1ccc(O)cc1)C(=O)NCCNC(=O)[C@@H](N)Cc1ccc(O)cc1
Mu-type opioid receptor [3]
  Ki: 648 nM
[4]
  Ki: 8290 nM
[6]
  Ratio: 13

## N[C@H](Cc1ccc(O)cc1)C(=O)NCCCCNC(=O)[C@@H](N)Cc1ccc(O)cc1
Mu-type opioid receptor [3]
  Ki: 309 nM
[4]
  Ki: 6500 nM
[6]
  Ratio: 21

## Cc1cc(O)cc(C)c1C[C@@H](N)C(=O)NCCCCNC(=O)[C@@H](N)Cc1c(C)cc(O)cc1C
[1]
  IC50: > 10000 nM
Mu-type opioid receptor [2]
  IC50: 5.33 nM
Mu-type opioid receptor [3]
  Ki: 0.041 nM
[4]
  Ki: 53.4 nM
[5]
  Kb: 1580 nM
[6]
  Ratio: 1300

## Cc1cc(O)cc(C)c1C[C@H](N)C(=O)NCCCCNC(=O)[C@H](N)Cc1ccccc1
[1]
  IC50: > 10000 nM
Mu-type opioid receptor [2]
  IC50: 181 nM
Mu-type opioid receptor [3]
  Ki: 0.52 nM
[4]
  Ki: 62 nM
[5]
  Kb: 3160 nM
[6]
  Ratio: 119

## N[C@H](Cc1ccc(O)cc1)C(=O)NCCCCCCCCNC(=O)[C@@H](N)Cc1ccc(O)cc1
Mu-type opioid receptor [3]
  Ki: 399 nM
[4]
  Ki: 6150 nM

## N[C@H](Cc1ccc(O)cc1)C(=O)NCCCCCCNC(=O)[C@@H](N)Cc1ccc(O)cc1
Mu-type opioid receptor [3]
  Ki: 410 nM
[4]
  Ki: 21900 nM
[6]
  Ratio: 53

## Cc1cc(O)cc(C)c1C[C@@H](N)C(=O)NCCCCCCCCNC(=O)[C@@H](N)Cc1c(C)cc(O)cc1C
[1]
  IC50: > 10000 nM
Mu-type opioid receptor [2]
  IC50: 53.7 nM
Mu-type opioid receptor [3]
  Ki: 0.19 nM
[4]
  Ki: 14.8 nM
[5]
  Kb: 398 nM
[6]
  Ratio: 78

## N[C@H](Cc1ccccc1)C(=O)NCCCCNC(=O)[C@@H](N)Cc1ccccc1
Mu-type opioid receptor [3]
  Ki: 1530 nM
[4]
  Ki: 46200 nM
[6]
  Ratio: 30
